Calls of active or inactive are those of the source. The rule behind the calls is not given here.
How the values were obtained:
Plasmodium berghei [1] = assay: Antimalarial activity against GFP-fused Plasmodium berghei ANKA infected in mouse assessed as protection against parasitemia at 6 mg/kg, po administered once daily for 4 days measured 30 days post infection by light microscopy; assay type: functional, organism-based
Plasmodium berghei [2] = assay: Antimalarial activity against GFP-fused Plasmodium berghei ANKA infected in mouse assessed as protection against parasitemia at 25 mg/kg, po administered once daily for 4 days measured 30 days post infection by light microscopy; assay type: functional, organism-based
Plasmodium berghei [3] = assay: Antimalarial activity against GFP-fused Plasmodium berghei ANKA infected in mouse assessed as protection against parasitemia at 3 mg/kg, po administered once daily for 4 days measured 30 days post infection by light microscopy; assay type: functional, organism-based
Summary of the method: (§1)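 P. berghei-infected mice, 3 per group. Compound formulated in 90/10 Tween80/ethanol (v/v), diluted 10-fold with water, given orally once daily at 4, 24, 48 and 72 h post-infection. Outcomes: % parasitemia reduction versus untreated control, mean survival days, and cured/infected. Mice with <40% reduction euthanized on day 4.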

Plasmodium berghei [4] = assay: Antimalarial activity against GFP-fused Plasmodium berghei ANKA infected in mouse assessed as protection against parasitemia at 50 mg/kg, po administered once daily for 4 days measured 30 days post infection by light microscopy; assay type: functional, organism-based; summary of the method: as §1
Ferriprotoporphyrin IX [5] = assay: Inhibition of beta hematin formation in ring stage of chloroquine-sensitive Plasmodium falciparum NF54 assessed as decrease in haemozoin level after 36 hrs by UV-vis spectra analysis
Summary of the method: (§2)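 Synchronized ring-stage parasites treated with increasing drug concentrations, then cellular fractionation. Free haem and haemozoin quantified as iron (fg/cell) and compared with untreated control; significance by p-values; parasite survival overlaid.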

Plasmodium berghei [6] = assay: Antimalarial activity against GFP-fused Plasmodium berghei ANKA infected in mouse assessed as protection against parasitemia at 12.5 mg/kg, po administered once daily for 4 days measured 30 days post infection by light microscopy; assay type: functional, organism-based
Ferriprotoporphyrin IX [7] = assay: Inhibition of beta hematin formation in ring stage of chloroquine-sensitive Plasmodium falciparum NF54 assessed as increase in free heme level after 36 hrs by UV-vis spectra analysis; summary of the method: as §2
Plasmodium berghei [8] = assay: Antimalarial activity against GFP-fused Plasmodium berghei ANKA infected in mouse assessed as reduction in parasitemia at 3 mg/kg, po administered once daily for 4 days by flow cytometry relative to control; assay type: functional; set-up: scale not given: the % may be the effect or the level left; summary of the method: as §1
Plasmodium berghei [9] = assay: Antimalarial activity against GFP-fused Plasmodium berghei ANKA infected in mouse assessed as reduction in parasitemia at 6 mg/kg, po administered once daily for 4 days by flow cytometry relative to control; assay type: functional; set-up: scale not given: the % may be the effect or the level left
Plasmodium berghei [10] = assay: Antimalarial activity against GFP-fused Plasmodium berghei ANKA infected in mouse assessed as mouse mean survival days at 25 mg/kg, po administered once daily for 4 days; assay type: functional
Plasmodium berghei [11] = assay: Antimalarial activity against GFP-fused Plasmodium berghei ANKA infected in mouse assessed as reduction in parasitemia at 12.5 mg/kg, po administered once daily for 4 days by flow cytometry relative to control; assay type: functional; set-up: scale not given: the % may be the effect or the level left
Plasmodium berghei [12] = assay: Antimalarial activity against GFP-fused Plasmodium berghei ANKA infected in mouse assessed as mouse mean survival days at 50 mg/kg, po administered once daily for 4 days; assay type: functional
Summary of the method: (§3)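 P. berghei-infected mice (n=3 per dose) dosed orally once daily on 4 consecutive days at 4, 24, 48 and 72 h after infection; compound in 90/10 Tween80/ethanol (v/v) diluted 10-fold with water. Read-outs were % parasitemia reduction, mean survival time in days and cure; mice with <40% parasitemia reduction euthanized on day 4.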

Plasmodium berghei [13] = assay: Antimalarial activity against GFP-fused Plasmodium berghei ANKA infected in mouse assessed as mouse mean survival days at 3 mg/kg, po administered once daily for 4 days; assay type: functional; summary of the method: as §3
Plasmodium berghei [14] = assay: Antimalarial activity against GFP-fused Plasmodium berghei ANKA infected in mouse assessed as reduction in parasitemia at 25 mg/kg, po administered once daily for 4 days by flow cytometry relative to control; assay type: functional; set-up: scale not given: the % may be the effect or the level left
Plasmodium berghei [15] = assay: Antimalarial activity against GFP-fused Plasmodium berghei ANKA infected in mouse assessed as mouse mean survival days at 6 mg/kg, po administered once daily for 4 days; assay type: functional
Plasmodium berghei [16] = assay: Antimalarial activity against GFP-fused Plasmodium berghei ANKA infected in mouse assessed as mouse mean survival days at 12.5 mg/kg, po administered once daily for 4 days; assay type: functional
Plasmodium berghei [17] = assay: Antimalarial activity against GFP-fused Plasmodium berghei ANKA infected in mouse assessed as reduction in parasitemia at 50 mg/kg, po administered once daily for 4 days by flow cytometry relative to control; assay type: functional; set-up: scale not given: the % may be the effect or the level left; summary of the method: as §1

CCNCCNc1cc(-c2ccc(C(F)(F)F)cc2)c(C#N)c2nc3ccccc3n12
Activity (Plasmodium berghei [1]): inactive
Activity (Plasmodium berghei [2]): inactive
Activity (Plasmodium berghei [3]): inactive
Activity (Plasmodium berghei [4]): inactive
inhibition (Ferriprotoporphyrin IX [5]): Dose-dependent effect
Activity (Plasmodium berghei [6]): inactive
inhibition (Ferriprotoporphyrin IX [7]): Dose-dependent effect

CCNCCNc1cc(-c2ccc(C(F)(F)F)cc2)c(C#N)c2nc3ccccc3n12.Cl
Activity (Plasmodium berghei [8]): <40%
Activity (Plasmodium berghei [9]): 38%
MSD (Plasmodium berghei [10]): 14 days
Activity (Plasmodium berghei [11]): 81%
MSD (Plasmodium berghei [12]): 14 days
MSD (Plasmodium berghei [13]): 4 days
Activity (Plasmodium berghei [14]): 96%
MSD (Plasmodium berghei [15]): 7 days
MSD (Plasmodium berghei [16]): 14 days
Activity (Plasmodium berghei [17]): 96%
